Values after ≈ are worked out from the molar mass of the structure shown. Active and inactive are the calls of the source. No cut-off for these calls is given here. Starred links: 1 amine or outer side, 2 acyl side, 3 side chain; linkers in the order of their positions; H or OH if unused. Positions of bridges follow the written chain, without caps; N, C: chain ends. Non-standard residues stand in square brackets, D forms with d. Residues, ends and D or L forms follow the SMILES beside them. Chains are numbered I, II in the order given. Actinocin(1to9) = Cc1c2oc3c(C)ccc(C(=O)[*:2])c3nc-2c(C(=O)[*:1])c(N)c1=O; NMeV = CN[C@H](C(=O)O)C(C)C; Sar = CNCC(=O)O
Tests used:
T-24 = assay: Cytotoxicity against human T24 cells after 6 days by MTT assay; assay type: functional; details: for EC50: T-24, 144 h, read-out: ED50 (the source's name)
Outline: (§1)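 Human lines kept in DMEM with 10% FBS, 2 mM glutamine, penicillin/streptomycin. 1-3 × 10^3 cells/100 µL seeded, 6 h attachment, then medium replaced with fresh medium (plus 10 mM HEPES pH 7.3) holding a range of drug concentrations. Exposure 6 days, 37 °C, CO2. MTT (1 mg/mL stock, 10 µL) for 4 h, DMSO solubilization, absorbance 550 nm. ED50 in µg/mL.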

Ca-Ski = assay: Cytotoxicity against human CaSki cells after 6 days by MTT assay; assay type: functional; details: for EC50: 144 h, read-out: ED50 (the source's name); outline: as §1
SiHa = assay: Cytotoxicity against human SiHa cells after 6 days by MTT assay; assay type: functional; details: for EC50: Homo sapiens, SiHa, 144 h, read-out: ED50 (the source's name); outline: as §1
HT-3 = assay: Cytotoxicity against human HT-3 cells after 6 days by MTT assay; assay type: functional; details: for EC50: Homo sapiens, HT-3, 144 h, read-out: ED50 (the source's name); outline: as §1
PLC-PRF-5 = assay: (§2) Cytotoxicity against human PLC/PRF/5 cells after 6 days by MTT assay; assay type: functional; outline: as §1
[1] = Cytotoxicity against mouse NIH/3T3-212 cells after 6 days by MTT assay; assay type: cell-based; details: for Activity: 144 h; for CC50 at 144 h: NIH/3T3-212 cells, read-out: ED50
Outline: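 212 cells (NIH/3T3 carrying inducible Ha-ras) kept in alpha-MEM with 10% calf serum and antibiotics. 1-3 × 10^3 cells/100 µL seeded, 6 h attachment, then fresh HEPES-supplemented (10 mM, pH 7.3) medium with graded drug concentrations for 6 days at 37 °C. MTT 4 h, DMSO dissolution, read at 550 nm. ED50 in µg/mL.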

[2] = as §2; assay type: functional; details: PLC-PRF-5, 144 h, read-out: ED50 (the source's name); outline: as §1

Compound	Activity (T-24)	Activity (Ca-Ski)	Activity (SiHa)	Activity (HT-3)	Activity (PLC-PRF-5)	Activity [1]	EC50 (T-24) [µg/mL]	EC50 (Ca-Ski) [ng/mL]	EC50 (SiHa) [µg/mL]	EC50 (HT-3) [µg/mL]	EC50 [2] [µg/mL]	CC50 at 144 h [1] [µg/mL]	ED50 (SiHa) [×10⁻⁴ ug/ml]	ED50 (HT-3) [×10⁻⁴ ug/ml]
COc1ccc(-c2c3c(c(O)c4cc5c(cc24)OCO5)COC3=O)cc1OC	inactive	inactive	inactive	inactive	inactive	Not Active								
COc1cc(-c2c3c(c(OC)c4cc(OC)c(OC)cc24)COC3=O)ccc1O [CILINAPHTHALIDE A]							1.3 (≈ 3.28 µM)	3000 (≈ 7.57 µM)	6.4 (≈ 16.1 µM)	0.3 (≈ 0.757 µM)	12 (≈ 30.3 µM)	> 8		
COc1c2c(c(-c3ccc4c(c3)OCO4)c3cc4c(cc13)OCO4)C(=O)OC2 [TAIWANIN E METHYL ETHER]							5 (≈ 13.2 µM)	> 8000	6.1 (≈ 16.1 µM)	2.6 (≈ 6.87 µM)	6.8 (≈ 18 µM)	> 8		
COc1cc2c(OC)c3c(c(-c4ccc5c(c4)OCO5)c2cc1OC)COC3=O [NEOJUSTICIN B]	inactive	inactive	inactive	inactive	inactive	Not Active								
COc1cc2c(OC)c3c(c(-c4ccc5c(c4)OCO5)c2cc1OC)C(=O)OC3 [JUSTICIDIN A]							0.002 (≈ 0.00507 µM)	3 (≈ 0.00761 µM)	0.0074 (≈ 0.0188 µM)	0.0018 (≈ 0.00456 µM)	0.0022 (≈ 0.00558 µM)	0.0227 (≈ 0.0576 µM)		
COc1ccc(-c2c3c(c(OC)c4cc(OC)c(OC)cc24)COC3=O)cc1OC [CILINAPHTHALIDE B]	inactive	inactive	inactive	inactive	inactive	Not Active								
COc1ccc(-c2c3c(c(OC)c4cc5c(cc24)OCO5)COC3=O)cc1OC [CHINENSINAPHTHOL METHYL ETHER]	inactive	inactive	inactive	inactive	inactive	Not Active								
COC(=O)C(Cc1ccc2c(c1)OCO2)C(Cc1ccc2c(c1)OCO2)C(=O)OC (stereo not drawn)	inactive	inactive	inactive	inactive	inactive	Not Active								
Cc1c2oc3c(C)ccc(C(=O)N[C@@H]4C(=O)N[C@H](C(C)C)C(=O)N5CCC[C@H]5C(=O)N(C)CC(=O)N(C)[C@@H](C(C)C)C(=O)O[C@@H]4C)c3nc-2c(C(=O)N[C@@H]2C(=O)N[C@H](C(C)C)C(=O)N3CCC[C@H]3C(=O)N(C)CC(=O)N(C)[C@@H](C(C)C)C(=O)O[C@@H]2C)c(N)c1=O [DACTINOMYCIN] (I: T[dV]P[Sar][NMeV] / II: T[dV]P[Sar][NMeV]; ester I:1-I:C, II:1-II:C; linker I:N-II:N via Actinocin(1to9))							0.0015 (≈ 0.00119 µM)	1.9 (≈ 0.00151 µM)			0.0014 (≈ 0.00112 µM)		8.1	5.6
